Data taken from ChEMBL document CHEMBL4480389, “Chemoenzymatically synthesized ganglioside GM3 analogues with inhibitory effects on tumor cell growth and migration” (Eur J Med Chem, 2019).
pIC50: −log10 of the molar value. Activity calls are given as the source filed them. The rule behind the calls is not given here.

How the values were obtained:
HCT-116 = experiment: Antiproliferative activity against human HCT116 cells after 48 hrs by MTT assay; type: functional, cell-based; conditions: HCT-116, 48 h
Method in brief: (§1)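 Cells were seeded at 8×10^3 per well in RPMI-1640 with 10% heat-inactivated FBS. They were treated for 48 h at 37 °C, 5% CO2 with 20, 200, 400 or 1000 μM analogue, or DMSO vehicle. MTT (5 mg/mL solution) was added for 4 h, and absorbance was read at 570 nm. Viability was taken relative to vehicle control, as means ± SD of three independent experiments.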

K562 = experiment: Antiproliferative activity against human K562 cells after 48 hrs by MTT assay; type: functional, cell-based; conditions: K562, 48 h; method in brief: as §1
B16 = experiment: Antimigratory activity against mouse B16 cells at 6.25 to 12.5 uM after 48 hrs by wound healing assay; type: functional, cell-based
Method in brief: (§2)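 Near-confluent monolayers (1.5×10^5 cells per well, RPMI-1640 with 10% FBS) were scratched with a pipette tip and washed twice with serum-free medium. They were then exposed for 48 h to analogue in fresh FBS-containing medium, with DMSO medium as control. Wounds were photographed, and migration was expressed as % of 0 h (wound width at endpoint/width at 0 h). Done in triplicate.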

HCCLM3 = experiment: Antimigratory activity against human HCCLM3 cells at 50 uM after 48 hrs by wound healing assay; type: functional, cell-based; method in brief: as §2
B16-F10 = experiment: Antimigratory activity against mouse B16F10 cells at 6.25 to 12.5 uM after 12 hrs by wound healing assay

**Q.** How did the pIC50 (HCT-116) turn out when CCCCCCCCCCCCC/C=C/[C@@H](O)[C@@H](N)CO[C@H]1O[C@H](CO[C@]2(C(=O)O)C[C@H](O)[C@@H](NC(C)=O)[C@H]([C@H](O)[C@H](O)CO)O2)[C@@H](O)[C@H](O)[C@@H]1O was run?
**A.** Its pIC50 is 3.74.

**Q.** What about the pIC50 (K562) of the same compound?
**A.** Its pIC50 is 3.83.

**Q.** And the Activity (B16)?
**A.** The Activity was “Active”.

**Q.** And the Activity (HCCLM3)?
**A.** The Activity was “Active”.

**Q.** And the Activity (B16-F10)?
**A.** Its Activity is “Active”.

**Q.** CCCCCCCCCCCCC/C=C/[C@@H](O)[C@H](CO[C@@H]1O[C@H](CO[C@]2(C(=O)O)C[C@H](O)[C@@H](NC(C)=O)[C@H]([C@H](O)[C@H](O)CO)O2)[C@H](O)[C@H](O)[C@H]1O)NC(=O)CCCCCCCCCCCCCCCCC was tested. Which pIC50 (HCT-116) did it give?
**A.** Its pIC50 is 4.06.

**Q.** What about the pIC50 (K562) of the same compound?
**A.** The pIC50 was 3.40.

**Q.** What about the Activity (B16) of the same compound?
**A.** Its Activity is “Active”.

**Q.** What about the Activity (HCCLM3) of the same compound?
**A.** The Activity was “inactive”.

**Q.** What about the Activity (B16-F10) of the same compound?
**A.** Its Activity is “Active”.

**Q.** With CCCCCCCCCCCCC/C=C/[C@@H](O)[C@@H](N)CO[C@@H]1O[C@H](CO[C@]2(C(=O)O)C[C@H](O)[C@@H](NC(C)=O)[C@H]([C@H](O)[C@H](O)CO)O2)[C@H](O)[C@H](O)[C@H]1O as the compound, how does the pIC50 (HCT-116) read?
**A.** The pIC50 was 3.89.

**Q.** What about the pIC50 (K562) of the same compound?
**A.** Its pIC50 is 3.69.

**Q.** And the Activity (B16)?
**A.** The Activity was “Active”.

**Q.** And the Activity (HCCLM3)?
**A.** Its Activity is “Active”.

**Q.** What about the Activity (B16-F10) of the same compound?
**A.** Its Activity is “Active”.

**Q.** Which results are given for CCCCCCCCCCCCC/C=C/[C@@H](O)[C@H](CO[C@H]1O[C@H](CO[C@]2(C(=O)O)C[C@H](O)[C@@H](NC(C)=O)[C@H]([C@H](O)[C@H](O)CO)O2)[C@@H](O)[C@H](O)[C@@H]1O)NC(=O)CCCCCCCCCCCCCCCCC?
**A.** pIC50 (HCT-116): 4.19; pIC50 (K562): 3.80; Activity (B16): Active; Activity (HCCLM3): inactive; Activity (B16-F10): Active
